These results are taken from ChEMBL document CHEMBL2163230, “Identification of a glutathione peroxidase inhibitor that reverses resistance to anticancer drugs in human B-cell lymphoma cell lines” (Bioorg Med Chem Lett, 2012).

Test [1] deals with T1, Glutathione peroxidase 1 (Homo sapiens) (UniProt P07203).
T1 sequence (whole entry): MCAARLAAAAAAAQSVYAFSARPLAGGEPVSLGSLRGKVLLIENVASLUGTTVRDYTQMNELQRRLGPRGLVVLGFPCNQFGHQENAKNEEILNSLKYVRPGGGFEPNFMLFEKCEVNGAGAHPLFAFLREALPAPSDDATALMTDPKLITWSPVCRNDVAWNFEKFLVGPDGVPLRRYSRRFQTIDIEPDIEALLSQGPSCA
Conditions: 50 uM.

Test [2] deals with T2, Glutathione reductase, mitochondrial (Homo sapiens) (UniProt P00390).
T2 sequence (whole entry): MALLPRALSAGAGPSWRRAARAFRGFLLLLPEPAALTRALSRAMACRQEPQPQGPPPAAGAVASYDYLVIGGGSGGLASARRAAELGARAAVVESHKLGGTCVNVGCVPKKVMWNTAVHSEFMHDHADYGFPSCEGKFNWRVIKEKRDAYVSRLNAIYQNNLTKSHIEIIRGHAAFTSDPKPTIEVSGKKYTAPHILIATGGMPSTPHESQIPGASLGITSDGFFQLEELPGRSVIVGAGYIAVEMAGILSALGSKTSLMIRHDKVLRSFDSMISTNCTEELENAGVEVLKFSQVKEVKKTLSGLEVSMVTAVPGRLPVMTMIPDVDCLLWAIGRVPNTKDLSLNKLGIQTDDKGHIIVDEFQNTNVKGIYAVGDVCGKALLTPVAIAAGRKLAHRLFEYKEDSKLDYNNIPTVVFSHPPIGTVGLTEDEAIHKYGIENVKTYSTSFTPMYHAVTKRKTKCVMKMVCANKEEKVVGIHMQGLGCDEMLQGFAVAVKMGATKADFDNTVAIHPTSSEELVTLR
The test is described as follows: Inhibition of glutathione reductase up to 200 uM. The gist of the method: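 Specific glutathione reductase assay (earlier method), compound tested at up to 200 µM.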

Test [3] has as its target T3, Glutathione peroxidase 1 (Homo sapiens, UniProt P07203).
T3 sequence (P07203 whole entry): T1 sequence (whole entry)
The experiment in a line: Inhibition of GPx1 using gultathione as substrate by glutathione reductase-coupled assay. The gist of the method:
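GPx activity read as NADPH consumption at 340 nm. GPx oxidizes GSH to GSSG with H2O2 as co-substrate, and glutathione reductase reduces GSSG back to GSH. Earlier method, adapted to 96-well format. 0.1% Triton X-100 in all incubations to prevent compound precipitation. Docking used bovine erythrocyte GPx1.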

The target of test [4] is T1, Glutathione peroxidase 1 (Homo sapiens). Conditions: 250 uM.
Test [5] in a line: Cytotoxicity against human bortezomib-resistant GUMBUS cells after 72 hrs by MTT assay. The class given is functional, cell-based. The gist of the method: (§1)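 Cells from two patients with chemotherapy-resistant non-Hodgkin B-cell lymphoma. Resistant sublines were made by exposure to methotrexate, etoposide, cisplatin or bortezomib in culture over 2–3 months. Microtiter MTT assay, giving the IC50 as mean ± SD of 3 or more independent experiments. Drugs were tested alone and with co-incubation with 25 µM inhibitor.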

Test [6] is described as follows: Cytotoxicity against human GUMBUS cells after 72 hrs by MTT assay. It is filed as functional, cell-based. The gist of the method: as §1
On the technique in general: Tetrazolium dyes change colour on reduction, which living cells bring about.

Test [7] is described as follows: Resistance ratio of IC50 for human bortezomib-resistant GUMBUS cells to IC50 for human GUMBUS cells. It is filed as functional.
Test [8] in a line: Cytotoxicity against human DOGUM cells after 72 hrs by MTT assay. It is filed as functional, cell-based. The gist of the method:
as §1

Test [9] can be described thus: Cytotoxicity against human bortezomib-resistant DOGUM cells after 72 hrs by MTT assay. The class given is functional, cell-based. The gist of the method:
as §1

The nature of test [10]: Resistance ratio of IC50 for human bortezomib-resistant DOGUM cells to IC50 for human DOGUM cells. The class given is functional.
Test [11] is described as follows: Cytotoxicity against human etoposide-resistant GUMBUS cells after 72 hrs by MTT assay. The class given is functional, cell-based. The method in brief: as §1
A short description of test [12]: Cytotoxicity against human etoposide-resistant DOGUM cells after 72 hrs by MTT assay. The class given is functional, cell-based. The method in brief:
as §1

The nature of test [13]: Resistance ratio of IC50 for human etoposide-resistant GUMBUS cells to IC50 for human GUMBUS cells. It is filed as functional.
Test [14] in a line: Resistance ratio of IC50 for human etoposide-resistant DOGUM cells to IC50 for human DOGUM cells. The class given is functional.
Test [15] can be described thus: Cytotoxicity against human methotrexate-resistant DOGUM cells after 72 hrs by MTT assay. The class given is functional, cell-based. The gist of the method: as §1
The nature of test [16]: Cytotoxicity against human methotrexate-resistant GUMBUS cells after 72 hrs by MTT assay. It is filed as functional, cell-based. The gist of the method: as §1

SMILES strings stand for the structures. Activity calls are given as the source filed them. The rule behind the calls is not given here.

For the compound `Cc1nccn1CC(=O)N/N=C/c1ccc(O)cc1`, the inhibition (commonly the change of the read-out against control, counted positive when it falls) in test [1] came to 15%. The inhibition entry in test [2] and in [4] was “inactive” throughout. Half-maximal inhibition in [3] (IC50) was put at 169000 nM.

In the case of `CC(C)C[C@H](NC(=O)[C@H](Cc1ccccc1)NC(=O)c1cnccn1)B(O)O` [BORTEZOMIB], the IC50 (in general, the concentration needed to halve the response being measured) in [5] is 35 nM; in test [6] it was 6 nM; in [8], 2 nM; in [9], 7 nM. Further, the “Ratio IC50” value was determined as 6 in [7] and 4 in test [10].

As for `COc1cc([C@@H]2c3cc4c(cc3[C@@H](O[C@@H]3O[C@@H]5CO[C@@H](C)O[C@H]5[C@H](O)[C@H]3O)[C@H]3COC(=O)[C@H]23)OCO4)cc(OC)c1O` [ETOPOSIDE], the IC50 in test [11] was 570 nM; in test [6], 42 nM; in [12], 280 nM; in [8], 75 nM. Moreover, the “Ratio IC50” value in test [13] is 13; in [14], 4.

On to `CN(Cc1cnc2nc(N)nc(N)c2n1)c1ccc(C(=O)N[C@@H](CCC(=O)O)C(=O)O)cc1` [METHOTREXATE], for which the IC50 in [6] was determined as 24 nM; in [8] it was 84 nM; in [15], 340 nM; in test [16] it was 534 nM.
